ChEMBL document CHEMBL1143912, “Synthesis and anti-HIV evaluation of novel 1,3-disubstituted thieno[3,2-c][1,2,6]thiadiazin-4(3H)-one 2,2-dioxides(TTDDs)” (Bioorg Med Chem, 2008)
The source made the active and inactive calls. The rule behind the calls is not given here.

How the values were obtained:
[1] = Cytotoxicity against human MT4 cells after 4 days by MTT assay; assay type: cell-based
How it was run: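 Uninfected MT-4 cells were run in parallel with the antiviral assay, exposed to serial compound concentrations (DMSO stocks, 10 mg/ml) for 4 days at 37 °C, with viability read by MTT. CC50 is the concentration cutting mock-infected cell viability by 50%. ">" marks the highest concentration tested that was still non-cytotoxic. Values are means of at least two experiments.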

[2] = test system: Human immunodeficiency virus 1; experiment: Antiviral activity against HIV1 3B assessed as inhibition of virus-induced cytopathogenicity in MT4 cells after 4 days by MTT assay; assay type: functional, organism-based; conditions: Human immunodeficiency virus 1, 3B, MT4, 96 h
How it was run: (§1)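 MT-4 cells at 1 × 10⁵ cells/mL infected at MOI 0.02, then immediately plated into wells holding serial concentrations of compound (DMSO stocks, 10 mg/ml). Incubated 4 days at 37 °C, then viable cells read by MTT. EC50 is the concentration protecting 50% of infected cells from viral cytopathicity. Values are means of at least two separate experiments.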

[3] = Selectivity index, Ratio of CC50 for human MT4 cells to EC50 for HIV1 3B; assay type: functional
How it was run: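 SI is CC50 in mock-infected MT-4 cells divided by EC50 against HIV-1 IIIB. Both come from the same 4-day MTT assay run in parallel in infected (MOI 0.02) and uninfected cells, each as the mean of at least two experiments.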

[4] = test system: Human immunodeficiency virus 2; experiment: Antiviral activity against HIV2 ROD assessed as inhibition of virus-induced cytopathogenicity in MT4 cells after 4 days by MTT assay; assay type: functional, organism-based; how it was run: as §1

Row | Structure (SMILES) | CC50 at 96 h [1] [µM] | EC50 [2] [µM] | Ratio CC50/EC50 [3] | Activity [4]
1 | N#Cc1ccc(CN2c3ccsc3C(=O)N(Cc3ccccc3)S2(=O)=O)cc1 | 8.5 | > 8.5 | <1 | inactive
2 | O=C1c2sccc2N(Cc2ccc(Br)cc2)S(=O)(=O)N1Cc1ccccc1 | 6.6 | > 6.6 | <1 | inactive
3 | O=C1c2sccc2N(Cc2ccc(Cl)cc2Cl)S(=O)(=O)N1Cc1ccccc1 | 247 | 52.1 | 5 | inactive
4 | N#CCN1c2ccsc2C(=O)N(Cc2ccccc2)S1(=O)=O | 5.7 | > 5.7 | <1 | inactive
5 | O=C1c2sccc2N(Cc2ccc([N+](=O)[O-])cc2)S(=O)(=O)N1Cc1ccccc1 | 268 | > 268 | <1 | inactive
6 | O=C1c2sccc2NS(=O)(=O)N1Cc1ccccc1 | 374 | > 374 | <1 | inactive
7 | O=C1c2sccc2N(Cc2cccc(Cl)c2)S(=O)(=O)N1Cc1ccccc1 | > 299 | 5.9 | >51 | inactive
8 | CN1c2ccsc2C(=O)N(Cc2ccccc2)S1(=O)=O | 202 | 71 | 3 | inactive
9 | N#Cc1ccccc1CN1c2ccsc2C(=O)N(Cc2ccccc2)S1(=O)=O | > 306 | 5.1 | >59 | inactive
10 | N#Cc1cccc(CN2c3ccsc3C(=O)N(Cc3ccccc3)S2(=O)=O)c1 | > 306 | 4 | >76 | inactive
11 | Cc1cn([C@H]2C[C@H](N=[N+]=[N-])[C@@H](CO)O2)c(=O)[nH]c1=O [ZIDOVUDINE] | 35.6 | 0.0007 | 50587 | –
12 | O=C1c2sccc2N(Cc2ccccc2Cl)S(=O)(=O)N1Cc1ccccc1 | > 299 | 4.8 | >62 | inactive
13 | O=C1c2sccc2N(Cc2ccccc2)S(=O)(=O)N1Cc1ccccc1 | 37.5 | > 37.5 | <1 | inactive
14 | O=C1N(Cc2ccccc2Cl)c2cscc2S(=O)(=O)N1Cc1ccccc1 | > 119 | 0.1 | >1190 | –
15 | Cc1ccnc2c1NC(=O)c1cccnc1N2C1CC1 [NEVIRAPINE] | 683 | 0.03 | 22767 | –
16 | O=C1c2sccc2N(Cc2ccccc2Br)S(=O)(=O)N1Cc1ccccc1 | > 270 | 7.3 | >37 | inactive
17 | O=C1c2sccc2N(Cc2ccc(Cl)cc2)S(=O)(=O)N1Cc1ccccc1 | 8.2 | > 8.2 | <1 | inactive
18 | N#CCN1C(=O)N(Cc2ccccc2)S(=O)(=O)c2cscc21 | 503 | 0.9 | 559 | –
